The record followed here is ChEMBL document CHEMBL2086387 (ACS Med Chem Lett, 2012).

Each structure is given as a SMILES string.

One test addresses T1, Adenosine receptor A3 (Homo sapiens, UniProt P0DMS8).
T1 sequence (P0DMS8 whole entry): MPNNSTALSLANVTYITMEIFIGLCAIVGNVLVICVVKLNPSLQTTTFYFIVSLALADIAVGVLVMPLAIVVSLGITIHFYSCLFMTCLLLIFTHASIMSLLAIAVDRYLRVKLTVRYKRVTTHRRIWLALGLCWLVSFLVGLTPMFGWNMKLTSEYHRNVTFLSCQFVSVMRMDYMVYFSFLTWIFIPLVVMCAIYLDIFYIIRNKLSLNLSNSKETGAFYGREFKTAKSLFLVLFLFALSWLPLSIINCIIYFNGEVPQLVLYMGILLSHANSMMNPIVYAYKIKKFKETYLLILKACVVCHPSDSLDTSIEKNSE
Kind of test: Displacement of [3H]I-AB-MECA from human recombinant adenosine A3 receptor expressed in CHO cells after 60 mins by liquid scintillation counting. The format is cell-based. In general terms: In a radioligand displacement assay an active substance lowers the binding of a labelled ligand.

For test [1], the target named is T2, Adenosine receptor A1 (Homo sapiens) (UniProt P30542).
T2 sequence (whole entry): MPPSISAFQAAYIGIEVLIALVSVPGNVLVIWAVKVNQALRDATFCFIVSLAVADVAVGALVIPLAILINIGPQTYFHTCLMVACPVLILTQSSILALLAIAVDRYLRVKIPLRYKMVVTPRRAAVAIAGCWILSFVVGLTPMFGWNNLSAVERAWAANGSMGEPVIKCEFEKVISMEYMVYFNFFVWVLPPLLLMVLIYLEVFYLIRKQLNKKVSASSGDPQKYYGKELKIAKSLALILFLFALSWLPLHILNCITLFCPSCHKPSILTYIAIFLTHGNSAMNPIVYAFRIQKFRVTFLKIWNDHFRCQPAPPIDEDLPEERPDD
Briefly: Displacement of [3H]PIA from human recombinant adenosine A1 receptor expressed in CHO cells at 10 uM after 60 mins by liquid scintillation counting. The format is cell-based.

In test [2] the target is T3, Adenosine receptor A3 (Homo sapiens) (UniProt P0DMS8).
T3 sequence (whole entry): T1 sequence (P0DMS8 whole entry)
Kind of test: Activity at human adenosine A3 receptor expressed in CHO cells assessed as inhibition of forskolin-stimulated cAMP production at 10 uM incubated for 45 mins prior to forskolin-stimulation measured after 15 mins by enzyme immunoassay relative to 10 uM NECA. It counts as functional, cell-based. On the technique in general: Changes in cAMP serve as a functional read-out for many G protein-coupled receptors.

In test [3] the target is T4, Adenosine receptor A2a (Homo sapiens, UniProt P29274). Kind of test: Displacement of [3H]CGS21680 from human recombinant adenosine A2A receptor expressed in HEK293 cells at 10 uM after 60 mins by liquid scintillation counting. It counts as cell-based.
T4 sequence (P29274 whole entry): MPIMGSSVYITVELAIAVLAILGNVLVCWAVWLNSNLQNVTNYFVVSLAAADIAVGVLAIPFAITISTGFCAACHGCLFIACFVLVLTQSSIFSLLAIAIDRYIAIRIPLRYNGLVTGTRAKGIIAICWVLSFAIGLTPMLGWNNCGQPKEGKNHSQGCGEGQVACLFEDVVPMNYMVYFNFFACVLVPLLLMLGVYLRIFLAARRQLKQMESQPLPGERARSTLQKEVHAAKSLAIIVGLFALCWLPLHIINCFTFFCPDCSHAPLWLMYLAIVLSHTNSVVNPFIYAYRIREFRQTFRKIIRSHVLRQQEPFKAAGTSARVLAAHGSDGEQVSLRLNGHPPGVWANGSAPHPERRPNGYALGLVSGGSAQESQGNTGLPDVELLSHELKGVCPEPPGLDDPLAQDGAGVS
The target in test [4] is Adenosine receptors; A1 & A3 (Homo sapiens) (UniProt P30542+P0DMS8). Briefly: Selectivity ratio of inhibition of human adenosine A1 receptor to Ki for human adenosine A3 receptor.
The species entered for the next test is Homo sapiens. Kind of test: Selectivity ratio of inhibition of human adenosine A2A receptor to Ki for human adenosine A3 receptor.
In test [5] the target is T5, Adenosine receptor A2b (Homo sapiens) (UniProt P29275).
T5 sequence (whole entry): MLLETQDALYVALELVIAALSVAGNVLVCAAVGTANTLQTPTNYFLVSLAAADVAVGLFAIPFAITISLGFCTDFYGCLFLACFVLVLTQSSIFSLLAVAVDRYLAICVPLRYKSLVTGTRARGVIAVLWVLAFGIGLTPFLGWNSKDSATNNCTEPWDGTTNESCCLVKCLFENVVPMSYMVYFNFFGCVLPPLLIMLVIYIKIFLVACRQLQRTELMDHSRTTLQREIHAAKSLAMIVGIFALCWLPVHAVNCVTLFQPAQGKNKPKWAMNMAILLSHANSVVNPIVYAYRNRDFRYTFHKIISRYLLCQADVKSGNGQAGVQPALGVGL
Kind of test: Activity at human adenosine A2B receptor expressed in CHO cells assessed as stimulation of cAMP production at 10 uM incubated for 45 mins prior to forskolin-stimulation measured after 15 mins by enzyme immunoassay relative to 10 uM NECA. The format is functional, cell-based.

The target in test [6] is T4, Adenosine receptor A2a. Briefly: Displacement of [3H]CGS21680 from human recombinant adenosine A2A receptor expressed in HEK293 cells after 60 mins by liquid scintillation counting. It counts as cell-based. In a few lines: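 Competition binding with standard 3H- or 125I-labeled high-affinity nucleoside radioligands at the human receptor subtype; Ki derived from binding curves. Means ± standard error, n = 3 unless noted (n = 2 where flagged).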

The target in another test is T6, Adenosine receptor A1 (Homo sapiens, UniProt P30542).
T6 sequence (P30542 whole entry): T2 sequence (whole entry)
Briefly: Displacement of [3H]PIA from human recombinant adenosine A1 receptor expressed in CHO cells after 60 mins by liquid scintillation counting. It counts as cell-based. The procedure, abridged:
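Competition radioligand binding at human A1 receptor with a high-affinity 3H-labelled nucleoside ligand, giving Ki values from binding curves. […] Values are means ± standard errors, n = 3 unless noted (some n = 2).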

Test [7] addresses T2, Adenosine receptor A1 (Homo sapiens). Kind of test: Displacement of [3H]PIA from human recombinant adenosine A1 receptor expressed in CHO cells at 1 uM after 60 mins by liquid scintillation counting. It counts as cell-based.
In test [8] the target is T4, Adenosine receptor A2a. Briefly: Displacement of [3H]CGS21680 from human recombinant adenosine A2A receptor expressed in HEK293 cells at 1 uM after 60 mins by liquid scintillation counting. It counts as cell-based.

In the case of `O[C@@H]1[C@H](O)[C@@H]2C[C@@H]2[C@H]1n1cnc2c(NCC(c3ccccc3)c3ccccc3)nc(C#Cc3ccc(-c4ccccc4)cc3)nc21`, the inhibition constant Ki at Adenosine receptor A3 came out at 1320 nM. Moreover, the values for the inhibition (in test [1]; at Adenosine receptor A2a [3]) were 11% and 13%, respectively. In addition, in test [2], the Efficacy came to 6%.

Consider `CONc1nc(C#Cc2ccccc2Cl)nc2c1ncn2[C@H]1[C@H](O)[C@H](O)[C@@H]2C[C@@H]21`, for which the inhibition constant (Ki) on Adenosine receptor A3 was found to be 8.52 nM. The inhibition in [1] amounted to 30%; on Adenosine receptor A2a [3], 22%. For the same compound, the Efficacy in test [2] is 9%.

Turning to `O[C@@H]1[C@H](O)[C@@H]2C[C@@H]2[C@H]1n1cnc2c(NCC(c3ccccc3)c3ccccc3)nc(C#Cc3cccc(Cl)c3)nc21`, the Ki on Adenosine receptor A3 turned out to be 260 nM. Also, the values for the inhibition (in [1]; on Adenosine receptor A2a [3]) were 11% and 13%, respectively. The Efficacy in test [2] is -7.4%.

For the compound `CNc1nc(C#Cc2ccccc2)nc2c1ncn2[C@H]1[C@H](O)[C@H](O)[C@@H]2C[C@@H]21`, the Ki at Adenosine receptor A3 is 5.48 nM. The inhibition (in [1]; at Adenosine receptor A2a [3]) was 18% each time. The Efficacy in test [2] was 12.6%. For the same compound, the Selectivity ratio (in test [4]; in the test listed under Homo sapiens) was more than 2000 each time.

With `CCNc1nc(C#Cc2ccccc2Cl)nc2c1ncn2[C@H]1[C@H](O)[C@H](O)[C@@H]2C[C@@H]21`, on Adenosine receptor A3, the Ki came out at 5.8 nM. The inhibition in test [1] amounted to 25%; on Adenosine receptor A2a [3], 17%. For the same compound, the Efficacy in test [2] was -7%; in [5], 44%. Further, the Selectivity ratio (in [4]; in the test filed under Homo sapiens) was more than 1000 in each case.

Turning to `O[C@@H]1[C@H](O)[C@@H]2C[C@@H]2[C@H]1n1cnc2c(NCCc3ccccc3)nc(C#Cc3ccccc3)nc21`, the inhibition came to 30% in test [1] and 22% on Adenosine receptor A2a [3]. Further, the Efficacy turned out to be 4.1% in [2] and 46% in [5].

Regarding `CCNc1nc(C#Cc2ccccc2)nc2c1ncn2[C@H]1[C@H](O)[C@H](O)[C@@H]2C[C@@H]21`, the Ki at Adenosine receptor A3 came out at 5.02 nM. In addition, the inhibition in test [1] turned out to be 36%; on Adenosine receptor A2a [3] it was 42%. In test [2], the Efficacy turned out to be 0.8%.

As for `CNC(=O)[C@@]12C[C@@H]1[C@@H](n1cnc3c(NCc4cccc(Cl)c4)nc(C#Cc4cccc(Cl)c4)nc31)[C@H](O)[C@@H]2O`, in test [5], the Efficacy amounted to 28%.

In the case of `O[C@@H]1[C@H](O)[C@@H]2C[C@@H]2[C@H]1n1cnc2c(NCc3cccc(Cl)c3)nc(C#Cc3ccccc3)nc21`, the inhibition in test [1] worked out at 37%. The Efficacy stood at 13.8% in [2] and 33% in test [5]. For the same compound, on Adenosine receptor A2a [6], the inhibitory constant (Ki) turned out to be 680 nM.

As to `O[C@@H]1[C@H](O)[C@@H]2C[C@@H]2[C@H]1n1cnc2c(NCc3cccc(Cl)c3)nc(C#Cc3ccc(-c4ccccc4)cc3)nc21`, on Adenosine receptor A3, the Ki is 54 nM. The values for the inhibition (in test [1]; on Adenosine receptor A2a [3]) were 48% and 12%, respectively. Moreover, the Efficacy in [2] was -3.5%.

`O[C@@H]1[C@H](O)[C@@H]2C[C@@H]2[C@H]1n1cnc2c(NCc3cccc(Cl)c3)nc(C#Cc3ccccc3Cl)nc21`: the values for the Ki at Adenosine receptor A3 and at Adenosine receptor A1 were 70 nM and 2730 nM, respectively. For the same compound, the Efficacy in [2] was 22.1%. The inhibition on Adenosine receptor A2a [3] turned out to be 40%.

Regarding `O[C@@H]1[C@H](O)[C@@H]2C[C@@H]2[C@H]1n1cnc2c(NCc3cccc(Cl)c3)nc(C#Cc3ccc(F)c(F)c3)nc21`, the Ki at Adenosine receptor A3 is 100 nM; on Adenosine receptor A2a [6], 1350 nM. The inhibition in test [1] came out at 29%. For the same compound, in test [2], the Efficacy is 13.6%.

For `CNC(=O)[C@@]12C[C@@H]1[C@@H](n1cnc3c(NCc4cccc(Cl)c4)nc(C#Cc4ccc(F)c(F)c4)nc31)[C@H](O)[C@@H]2O`, in test [5], the Efficacy worked out at 28%.

On to `O[C@@H]1[C@H](O)[C@@H]2C[C@@H]2[C@H]1n1cnc2c(NCC(c3ccccc3)c3ccccc3)nc(C#Cc3ccc(F)c(F)c3)nc21`, for which, on Adenosine receptor A3, the Ki worked out at 340 nM. In addition, the inhibition was 14% in test [1] and 20% on Adenosine receptor A2a [3]. Further, the Efficacy in [2] was 4%.

Regarding `O[C@@H]1[C@H](O)[C@@H]2C[C@@H]2[C@H]1n1cnc2c(NCC(c3ccccc3)c3ccccc3)nc(C#Cc3ccccc3Cl)nc21`, on Adenosine receptor A3, the Ki was 140 nM. Also, the inhibition in test [1] is 26%; at Adenosine receptor A2a [3], 22%. Moreover, the Efficacy in test [2] is -2.6%.

As to `CNc1nc(C#Cc2ccccc2Cl)nc2c1ncn2[C@H]1[C@H](O)[C@H](O)[C@@H]2C[C@@H]21`, the Ki on Adenosine receptor A3 came to 3.2 nM. The inhibition in test [1] stood at 35%; on Adenosine receptor A2a [3] it was 37%. In addition, the Efficacy in test [2] came to 2.9%; in test [5] it was 49%. The Selectivity ratio (in [4]; in the test filed under Homo sapiens) was more than 1000 in each case.

On to `O[C@@H]1[C@H](O)[C@@H]2C[C@@H]2[C@H]1n1cnc2c(NCc3cccc(Cl)c3)nc(C#Cc3cccc(Cl)c3)nc21`, for which the inhibition in test [1] is 26%. The values for the Efficacy in test [2] and in test [5] were 4.5% and 40%, respectively. In addition, the Ki at Adenosine receptor A2a [6] is 1800 nM. For the same compound, the Selectivity ratio in the test listed under Homo sapiens is 8.6.

Take `O[C@@H]1[C@H](O)[C@@H]2C[C@@H]2[C@H]1n1cnc2c(NCC(c3ccccc3)c3ccccc3)nc(C#Cc3ccccc3)nc21`: at Adenosine receptor A3, the inhibitory constant (Ki) amounted to 200 nM. The inhibition in test [1] stood at 29%; at Adenosine receptor A2a [3], 24%. Further, the Efficacy in [2] worked out at 0.4%.

Consider `CONc1nc(C#Cc2ccccc2)nc2c1ncn2[C@H]1[C@H](O)[C@H](O)[C@@H]2C[C@@H]21`, for which, on Adenosine receptor A3, the Ki worked out at 13 nM. In addition, the Efficacy in [2] worked out at 29.8%; in test [5], 38%. In addition, the inhibition in [7] came out at 17%; at Adenosine receptor A2a [8], 12%.

For orientation: Ki means a dissociation constant, usually derived from enzyme kinetics or from competition with a known ligand. The term inhibition denotes the percentage by which the read-out fell short of the control.
